Results: ChEMBL document CHEMBL5058577, “EUbOPEN Chemogenomics Library 2 (Multiplex)” (2022)

Test system: Fibroblast
Test: Multiplex assay against human fibroblast
Type: toxicity, cell-based
Method in brief: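 Phenotypes for tubulin, mitochondrial mass and membrane permeability are expressed as per cents of healthy-nucleus cells. Cells were stained live at seeding with Hoechst33342, BioTracker Green Microtubule Cytoskeleton Dye, MitoTracker Red and Annexin V Alexa Fluor 680, then imaged after compound addition on a CQ1 microscope at 37°C and 5% CO2. Machine-learning gating in CellPathfinder separated Hoechst high-intensity objects from normal cells, divided normal cells by nuclear state (healthy, pyknosed, fragmented) and divided pyknosed cells into mitotic or apoptotic.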

[1] = 12 h, 1 µM, compound concentration 1 uM, replicate 1
[2] = 12 h, 1 µM, compound concentration 1 uM, replicate 2
[3] = 12 h, 10 µM, compound concentration 10 uM, replicate 1
[4] = 12 h, 10 µM, compound concentration 10 uM, replicate 2
[5] = 24 h, 1 µM, compound concentration 1 uM, replicate 1
[6] = 24 h, 1 µM, compound concentration 1 uM, replicate 2
[7] = 24 h, 10 µM, compound concentration 10 uM, replicate 1
[8] = 24 h, 10 µM, compound concentration 10 uM, replicate 2
[9] = 48 h, 1 µM, compound concentration 1 uM, replicate 1
[10] = 48 h, 1 µM, compound concentration 1 uM, replicate 2
[11] = 48 h, 10 µM, compound concentration 10 uM, replicate 1
[12] = 48 h, 10 µM, compound concentration 10 uM, replicate 2

O=C(CCCc1ccccc1)Nc1nc2ccccc2c(=O)s1
Population Apoptotic (%) [1]: 58%
Population Fragmented Nuclei (%) [1]: 9%
Population Healthy Nuclei (%) [1]: 66%
Population Hoechst High Intensity Objects (%) [1]: 2%
Population Membrane Permeable-Phenotype (%) [1]: 0%
Population Mitochondria Different-Phenotype (%) [1]: 4%
Population Mitotic Cells (%) [1]: 41%
Population Normal (%) [1]: 97%
Population Pyknosed Nuclei (%) [1]: 23%
Population Tubulin-Different-Phenotype (%) [1]: 34%
Total Cell Count [1]: 127
Population Apoptotic (%) [2]: 34%
Population Fragmented Nuclei (%) [2]: 19%
Population Healthy Nuclei (%) [2]: 49%
Population Hoechst High Intensity Objects (%) [2]: 3%
Population Membrane Permeable-Phenotype (%) [2]: 9%
Population Mitochondria Different-Phenotype (%) [2]: 7%
Population Mitotic Cells (%) [2]: 65%
Population Normal (%) [2]: 96%
Population Pyknosed Nuclei (%) [2]: 31%
Population Tubulin-Different-Phenotype (%) [2]: 35%
Total Cell Count [2]: 135
Population Apoptotic (%) [3]: 51%
Population Fragmented Nuclei (%) [3]: 21%
Population Healthy Nuclei (%) [3]: 58%
Population Hoechst High Intensity Objects (%) [3]: 2%
Population Membrane Permeable-Phenotype (%) [3]: 1%
Population Mitochondria Different-Phenotype (%) [3]: 4%
Population Mitotic Cells (%) [3]: 48%
Population Normal (%) [3]: 97%
Population Pyknosed Nuclei (%) [3]: 20%
Population Tubulin-Different-Phenotype (%) [3]: 28%
Total Cell Count [3]: 147
Population Apoptotic (%) [4]: 31%
Population Fragmented Nuclei (%) [4]: 26%
Population Healthy Nuclei (%) [4]: 38%
Population Hoechst High Intensity Objects (%) [4]: 12%
Population Membrane Permeable-Phenotype (%) [4]: 13%
Population Mitochondria Different-Phenotype (%) [4]: 17%
Population Mitotic Cells (%) [4]: 68%
Population Normal (%) [4]: 87%
Population Pyknosed Nuclei (%) [4]: 35%
Population Tubulin-Different-Phenotype (%) [4]: 48%
Total Cell Count [4]: 133
Population Apoptotic (%) [5]: 50%
Population Fragmented Nuclei (%) [5]: 13%
Population Healthy Nuclei (%) [5]: 68%
Population Hoechst High Intensity Objects (%) [5]: 2%
Population Membrane Permeable-Phenotype (%) [5]: 0%
Population Mitochondria Different-Phenotype (%) [5]: 5%
Population Mitotic Cells (%) [5]: 50%
Population Normal (%) [5]: 97%
Population Pyknosed Nuclei (%) [5]: 18%
Population Tubulin-Different-Phenotype (%) [5]: 20%
Total Cell Count [5]: 147
Population Apoptotic (%) [6]: 42%
Population Fragmented Nuclei (%) [6]: 21%
Population Healthy Nuclei (%) [6]: 51%
Population Hoechst High Intensity Objects (%) [6]: 5%
Population Membrane Permeable-Phenotype (%) [6]: 4%
Population Mitochondria Different-Phenotype (%) [6]: 4%
Population Mitotic Cells (%) [6]: 57%
Population Normal (%) [6]: 94%
Population Pyknosed Nuclei (%) [6]: 26%
Population Tubulin-Different-Phenotype (%) [6]: 35%
Total Cell Count [6]: 131
Population Apoptotic (%) [7]: 46%
Population Fragmented Nuclei (%) [7]: 19%
Population Healthy Nuclei (%) [7]: 60%
Population Hoechst High Intensity Objects (%) [7]: 5%
Population Membrane Permeable-Phenotype (%) [7]: 0%
Population Mitochondria Different-Phenotype (%) [7]: 3%
Population Mitotic Cells (%) [7]: 53%
Population Normal (%) [7]: 94%
Population Pyknosed Nuclei (%) [7]: 20%
Population Tubulin-Different-Phenotype (%) [7]: 15%
Total Cell Count [7]: 135
Population Apoptotic (%) [8]: 53%
Population Fragmented Nuclei (%) [8]: 34%
Population Healthy Nuclei (%) [8]: 39%
Population Membrane Permeable-Phenotype (%) [8]: 18%
Population Mitochondria Different-Phenotype (%) [8]: 14%
Population Mitotic Cells (%) [8]: 46%
Population Pyknosed Nuclei (%) [8]: 25%
Population Tubulin-Different-Phenotype (%) [8]: 62%
Total Cell Count [8]: 134
Population Apoptotic (%) [9]: 59%
Population Fragmented Nuclei (%) [9]: 13%
Population Healthy Nuclei (%) [9]: 66%
Population Hoechst High Intensity Objects (%) [9]: 5%
Population Membrane Permeable-Phenotype (%) [9]: 1%
Population Mitochondria Different-Phenotype (%) [9]: 1%
Population Mitotic Cells (%) [9]: 40%
Population Normal (%) [9]: 94%
Population Pyknosed Nuclei (%) [9]: 19%
Population Tubulin-Different-Phenotype (%) [9]: 32%
Total Cell Count [9]: 146
Population Apoptotic (%) [10]: 42%
Population Fragmented Nuclei (%) [10]: 26%
Population Healthy Nuclei (%) [10]: 58%
Population Hoechst High Intensity Objects (%) [10]: 2%
Population Membrane Permeable-Phenotype (%) [10]: 4%
Population Mitochondria Different-Phenotype (%) [10]: 6%
Population Mitotic Cells (%) [10]: 57%
Population Normal (%) [10]: 97%
Population Pyknosed Nuclei (%) [10]: 15%
Population Tubulin-Different-Phenotype (%) [10]: 50%
Total Cell Count [10]: 127
Population Apoptotic (%) [11]: 58%
Population Fragmented Nuclei (%) [11]: 19%
Population Healthy Nuclei (%) [11]: 58%
Population Hoechst High Intensity Objects (%) [11]: 2%
Population Membrane Permeable-Phenotype (%) [11]: 1%
Population Mitochondria Different-Phenotype (%) [11]: 2%
Population Mitotic Cells (%) [11]: 41%
Population Normal (%) [11]: 97%
Population Pyknosed Nuclei (%) [11]: 22%
Population Tubulin-Different-Phenotype (%) [11]: 26%
Total Cell Count [11]: 143
Population Apoptotic (%) [12]: 77%
Population Fragmented Nuclei (%) [12]: 40%
Population Healthy Nuclei (%) [12]: 43%
Population Hoechst High Intensity Objects (%) [12]: 5%
Population Membrane Permeable-Phenotype (%) [12]: 10%
Population Mitochondria Different-Phenotype (%) [12]: 14%
Population Mitotic Cells (%) [12]: 22%
Population Normal (%) [12]: 94%
Population Pyknosed Nuclei (%) [12]: 16%
Population Tubulin-Different-Phenotype (%) [12]: 73%
Total Cell Count [12]: 119
